Converted amounts (≈) assume the structure as drawn. The source made the active and inactive calls. No cut-off for these calls is given here.
How the values were obtained:
[1] = system: Mycobacterium tuberculosis; experiment: Antimycobacterial activity against multidrug-resistant Mycobacterium tuberculosis clinical isolate; assay type: functional
Outline: (§1)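 Clinical isolates coded 960 (drug-susceptible), 330 (MDR) and 431 (XDR); MIC reported in μM.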

[2] = system: Mycobacterium tuberculosis; experiment: Antitubercular activity against Mycobacterium tuberculosis H37Ra harboring pTYOK infected in Balb/c mouse assessed as bacterial growth inhibition at 10 mg/kg qd measured at 2 days interval for 6 days by luminometric method; assay type: functional, organism-based
Outline: (§2)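 Mice infected with marker-free autoluminescent Mtb H37Ra and dosed once daily for 6 consecutive days; vehicle CMC-Na. Read-out is the luminescence ratio RLU on day n over RLU on day 0, plotted against days after the first treatment.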

[3] = system: Mycobacterium tuberculosis; experiment: Antimycobacterial activity against extensively drug-resistant Mycobacterium tuberculosis clinical isolate; assay type: functional; outline: as §1
[4] = system: Mycobacterium tuberculosis; experiment: Antimycobacterial activity against kanamycin-resistant Mycobacterium tuberculosis ATCC 35827 by resazurin dye based fluorimetric method; assay type: functional
[5] = system: Mycobacterium tuberculosis; experiment: Antimycobacterial activity against ethionamide-resistant Mycobacterium tuberculosis ATCC 35830 by resazurin dye based fluorimetric method; assay type: functional
[6] = system: Mycobacterium tuberculosis; experiment: Antimycobacterial activity against streptomycin-resistant Mycobacterium tuberculosis ATCC 35820 by resazurin dye based fluorimetric method; assay type: functional
[7] = system: Mycobacterium tuberculosis; experiment: Antimycobacterial activity against ethambutol-resistant Mycobacterium tuberculosis ATCC 35837 by resazurin dye based fluorimetric method; assay type: functional
[8] = system: Mycobacterium tuberculosis; experiment: Antimycobacterial activity against rifampicin-resistant Mycobacterium tuberculosis H37Rv by resazurin dye based fluorimetric method; assay type: functional
[9] = system: Mycobacterium tuberculosis; experiment: Antitubercular activity against Mycobacterium tuberculosis H37Ra harboring pTYOK infected in Balb/c mouse assessed as bacterial growth inhibition at 3.1 mg/kg qd measured at 2 days interval for 6 days by luminometric method; assay type: functional, organism-based; outline: as §2
[10] = system: Mycobacterium tuberculosis; experiment: Potency index, ratio of isoniazid MIC to test compound MIC for extensively drug-resistant Mycobacterium tuberculosis clinical isolate; assay type: functional
[11] = system: Mycobacterium tuberculosis; experiment: Potency index, ratio of ftivazide MIC to test compound MIC for extensively drug-resistant Mycobacterium tuberculosis clinical isolate; assay type: functional

## CO[C@H]1/C=C/O[C@@]2(C)Oc3c(C)c(O)c4c(O)c(c(/C=N/N5CCN(C)CC5)c(O)c4c3C2=O)NC(=O)/C(C)=C\C=C\[C@H](C)[C@H](O)[C@@H](C)[C@@H](O)[C@@H](C)[C@H](OC(C)=O)[C@@H]1C [RIFAMPIN]
[1]
  MIC: > 19 µM
[2]
  growth inhibition (GI): Active
[3]
  MIC: > 19 µM

## O=C(N/N=C/c1ccc(CSc2nc3ccccc3[nH]2)cc1)c1ccncc1
[4]
  MIC: 0.156 µg/mL (≈ 0.403 µM)
[5]
  MIC: 1.25 µg/mL (≈ 3.23 µM)
[1]
  MIC: 6.4 µM (≈ 2.48 µg/mL)
[6]
  MIC: 0.156 µg/mL (≈ 0.403 µM)
[7]
  MIC: 0.156 µg/mL (≈ 0.403 µM)
[8]
  MIC: 0.312 µg/mL (≈ 0.805 µM)
[3]
  MIC: > 12.8 µM

## O=C(NCc1ccc(CSc2nc3ccccc3o2)cc1)c1ccncc1
[1]
  MIC: 2 µM (≈ 0.751 µg/mL)
[3]
  MIC: 16 µM (≈ 6.01 µg/mL)

## O=C(N/N=C/c1ccc(CSc2nc3ccccc3o2)cc1)c1ccncc1
[9]
  growth inhibition (GI): Active
[4]
  MIC: 0.156 µg/mL (≈ 0.402 µM)
[5]
  MIC: 1.25 µg/mL (≈ 3.22 µM)
[1]
  MIC: 6.4 µM (≈ 2.49 µg/mL)
[10]
  Ratio: 20
[11]
  Ratio: 10
[6]
  MIC: 0.156 µg/mL (≈ 0.402 µM)
[7]
  MIC: 0.156 µg/mL (≈ 0.402 µM)
[8]
  MIC: 0.312 µg/mL (≈ 0.803 µM)
[3]
  MIC: 3.2 µM (≈ 1.24 µg/mL)

## O=C(N/N=C/c1ccc(CSc2nc3ccccc3s2)cc1)c1ccncc1
[4]
  MIC: 0.312 µg/mL (≈ 0.771 µM)
[5]
  MIC: 1.25 µg/mL (≈ 3.09 µM)
[1]
  MIC: 6.4 µM (≈ 2.59 µg/mL)
[6]
  MIC: 0.312 µg/mL (≈ 0.771 µM)
[7]
  MIC: 0.312 µg/mL (≈ 0.771 µM)
[8]
  MIC: 0.625 µg/mL (≈ 1.55 µM)
[3]
  MIC: > 12.8 µM

## NNC(=O)c1ccncc1 [ISONIAZID]
[1]
  MIC: 8 µM (≈ 1.1 µg/mL)
[3]
  MIC: 64 µM (≈ 8.78 µg/mL)

## COc1cc(/C=N/NC(=O)c2ccncc2)ccc1O [FTIVAZIDE]
[4]
  MIC: 0.156 µg/mL (≈ 0.575 µM)
[5]
  MIC: 1.25 µg/mL (≈ 4.61 µM)
[1]
  MIC: 16 µM (≈ 4.34 µg/mL)
[6]
  MIC: 0.312 µg/mL (≈ 1.15 µM)
[7]
  MIC: 0.312 µg/mL (≈ 1.15 µM)
[8]
  MIC: 0.312 µg/mL (≈ 1.15 µM)
[3]
  MIC: 32 µM (≈ 8.68 µg/mL)
